The source made the active and inactive calls. No cut-off for these calls is given here.
Assays:
[1] = tested on: Human immunodeficiency virus 1; assay: Antiviral activity against HIV1 3B infected in human CEM-SS cells assessed as inhibition of virus-induced cytopathic effect after 6 days by MTS assay; format: functional, organism-based; settings: Human immunodeficiency virus 1, 3B, 144 h
Procedure, shortened: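 CEM-SS cells mixed with pre-titered HIV-1 IIIB (virus control wells lose 70–95% viability) in presence of compound, incubated 6 days; cytoprotection read by MTS or XTT dye reduction. Plates held cell, virus, compound toxicity and colorimetric controls; AZT positive control. EC50 = concentration inhibiting virus replication by 50%.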

[2] = Cytotoxicity against human CEM-SS cells after 6 days by MTS assay; format: cell-based; settings: read-out: TC50
[3] = Therapeutic index, ratio of TC50 for human CEM-SS cells to EC50 for HIV1 3B; format: cell-based; settings: read-out: TI
Procedure, shortened: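 TI calculated as TC50/EC50 from the 6-day CEM-SS cytoprotection assay (HIV-1 IIIB; MTS or XTT dye reduction) and matching compound-only toxicity wells.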

[4] = biological target: Human immunodeficiency virus type 1 reverse transcriptase (Human immunodeficiency virus 1, UniProt Q72547); assay: Inhibition of HIV 3B reverse transcriptase using [3H]TTP as a tracer by scintillation counting
[5] = biological target: Human immunodeficiency virus type 1 integrase (Human immunodeficiency virus 1, UniProt Q7ZJM1); assay: Inhibition of HIV 3B integrase strand transfer activity
Procedure, shortened: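 IN expressed in E. coli BL21(DE3) by IPTG induction. 600 nM IN in HEPES pH 7.5, 10 mM MnCl2, 1 mM DTT, 10% glycerol, BSA, Brij-35 preincubated 10 min at room temperature with inhibitor or DMSO; 50 nM annealed 5'-biotin/3'-cy5 duplex DNA added, 2 h 37 °C. Product captured on streptavidin plate, washed, eluted with formamide, fluorescence read.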

[6] = tested on: Human immunodeficiency virus 1; assay: Antiviral activity against HIV1 3B infected in human CEM-SS cells assessed as reduction in virus-induced cytopathic effect at 10 uM after 6 days by MTS assay; format: functional; set-up: scale not given: the % may be the effect or the level left
[7] = biological target: Human immunodeficiency virus type 1 reverse transcriptase (Human immunodeficiency virus 1) (UniProt Q72547); assay: Inhibition of HIV 3B reverse transcriptase at 10 uM using [3H]TTP as a tracer by scintillation counting
Procedure, shortened: (§1)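 Resin-bound poly(A) template in scintillation format incubated with compound and [3H]-TTP tracer; reaction started by adding RT enzyme, run 3 h at 37 °C, quenched with stop buffer; incorporated [3H]-TTP counted 1 min per sample on a beta counter.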

[8] = biological target: Human immunodeficiency virus type 1 reverse transcriptase (Human immunodeficiency virus 1) (UniProt Q72547); assay: Inhibition of HIV 3B reverse transcriptase at 100 uM using [3H]TTP as a tracer by scintillation counting; procedure, shortened: as §1

Sequence of Human immunodeficiency virus type 1 integrase (Q7ZJM1 whole entry): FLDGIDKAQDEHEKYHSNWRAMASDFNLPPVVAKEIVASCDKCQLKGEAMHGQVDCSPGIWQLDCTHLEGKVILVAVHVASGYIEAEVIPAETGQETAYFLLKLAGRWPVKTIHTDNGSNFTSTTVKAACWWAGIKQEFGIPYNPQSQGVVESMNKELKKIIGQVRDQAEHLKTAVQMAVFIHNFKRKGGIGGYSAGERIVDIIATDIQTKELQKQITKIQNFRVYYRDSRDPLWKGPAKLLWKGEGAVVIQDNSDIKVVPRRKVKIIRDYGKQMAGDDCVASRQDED

Row | SMILES | EC50 [1] | CC50 at 144 h [2] | selectivity ratio [3] | IC50 [4] | IC50 [5] | Activity [6] | inhibition [7] | inhibition [8]
1 | CC(C)c1c(Cc2ccccc2)n(COCc2ccc(Cc3cccc(C(=O)/C=C(\O)C(=O)O)c3)cc2)c(=O)[nH]c1=O | 0.46 µM | > 100 µM | > 220 | 0.16 µM | 11 µM |  |  | 
2 | CCc1c(Cc2ccccc2)n(COCc2ccc(Cc3cccc(C(=O)/C=C(\O)C(=O)O)c3)cc2)c(=O)[nH]c1=O | 0.56 µM | 32 µM | 56 | 0.71 µM | 16 µM |  |  | 
3 | CC(C)c1c(Cc2ccccc2)n(COCCc2ccc(C(=O)/C=C(\O)C(=O)O)cc2)c(=O)[nH]c1=O |  |  |  |  | 7.4 µM | 100% | 100% | 100%
4 | CCc1c(Cc2cc(C)cc(C)c2)n(COCc2ccc(Cc3cccc(C(=O)/C=C(\O)C(=O)O)c3)cc2)c(=O)[nH]c1=O | 0.014 µM | > 100 µM | > 710 | 0.028 µM | 14 µM |  |  | 
5 | CC(C)c1c(Cc2ccccc2)[nH]c(=O)n(CCCCCCc2ccc(C(=O)/C=C(\O)C(=O)O)cc2)c1=O |  |  |  |  | > 100 µM | 9% | 0% | 0%
6 | CC(C)c1c(Cc2ccccc2)[nH]c(=O)n(CCc2ccc(C(=O)/C=C(\O)C(=O)O)cc2)c1=O |  |  |  |  | 8 µM | 28% | 0% | 0%
7 | Cc1cc(C)cc(Cc2c(C(C)C)c(=O)[nH]c(=O)n2COCc2ccc(Cc3cccc(C(=O)/C=C(\O)C(=O)O)c3)cc2)c1 | 0.17 µM | 96 µM | 560 | 0.1 µM | 22 µM |  |  | 
8 | CC(C)c1c(Cc2ccccc2)[nH]c(=O)n(CCCCc2ccc(C(=O)/C=C(\O)C(=O)O)cc2)c1=O |  |  |  |  | 37 µM | 0% | 0% | 0%
9 | CCc1c(Cc2ccccc2)nc(SCc2ccc(Cc3cccc(C(=O)/C=C(\O)C(=O)O)c3)cc2)[nH]c1=O |  |  |  |  | > 100 µM | inactive | 0% | 0%
10 | CC(C)c1c(Cc2ccccc2)n(COCCCc2ccc(C(=O)/C=C(\O)C(=O)O)cc2)c(=O)[nH]c1=O |  |  |  |  | 8.2 µM | 91% | 100% | 100%
11 | CC(C)c1c(Cc2ccccc2)[nH]c(=O)n(CCCc2ccc(C(=O)/C=C(\O)C(=O)O)cc2)c1=O |  |  |  |  | 12 µM | 0.6% | 0% | 0%
12 | CCc1c(Cc2ccccc2)nc(SCc2ccc(C(=O)/C=C(\O)C(=O)O)cc2)[nH]c1=O |  |  |  |  | > 100 µM | inactive | 0% | 0%

Source: ChEMBL document CHEMBL1166013, “Pharmacophore and structure-activity relationships of integrase inhibition within a dual inhibitor scaffold of HIV reverse transcriptase and integrase” (Bioorg Med Chem, 2010)
